ChEMBL document CHEMBL5674868, “Cancer Cells Hijack PRC2 to Modify Multiple Cytokine Pathways” (PLoS One, 2015)
Activity calls are given as the source filed them. The rule behind the calls is not given here.

How the values were obtained:
Format in all cases: cell-based
[1] = molecular target: Histone-lysine N-methyltransferase EZH2 (Homo sapiens) (UniProt Q15910); experiment: Inhibition of EZH2 in human A549 cells assessed as effect on IRF1 mRNA level after 6 hrs by RT-PCR analysis
Outline: (§1)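 Cells were treated for two four-day cycles with 2 μM GSK343 or UNC1999, then left untreated or stimulated with human IFNγ for 6 h. mRNA was measured by reverse transcription quantitative PCR and normalized to β-actin. Three biological replicates were run per treatment group.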

[2] = molecular target: Histone-lysine N-methyltransferase EZH2 (Homo sapiens) (UniProt Q15910); experiment: Inhibition of EZH2 in human A549 cells assessed as effect on IRF1 mRNA level after 6 hrs by RT-PCR analysis in presence of IFN-gamma; outline: as §1
[3] = molecular target: Histone-lysine N-methyltransferase EZH2 (Homo sapiens) (UniProt Q15910); experiment: Inhibition of EZH2 in human MCF7 cells assessed as effect on HPRT mRNA level after 6 hrs by RT-PCR analysis in presence of IFN-gamma; outline: as §1
[4] = molecular target: Histone-lysine N-methyltransferase EZH2 (Homo sapiens) (UniProt Q15910); experiment: Inhibition of EZH2 in human MCF7 cells assessed as effect on HPRT mRNA level after 6 hrs by RT-PCR analysis; outline: as §1
[5] = molecular target: Histone-lysine N-methyltransferase EZH2 (Homo sapiens) (UniProt Q15910); experiment: Inhibition of EZH2 in human ASPC1 cells assessed as effect on IRF1 mRNA level after 6 hrs by RT-PCR analysis in presence of IFN-gamma; outline: as §1
[6] = molecular target: Histone-lysine N-methyltransferase EZH2 (Homo sapiens) (UniProt Q15910); experiment: Inhibition of EZH2 in human MCF7 cells assessed as decrease in H3K27me3 levels at 2 uM after 6 hrs by Western blot analysis
[7] = molecular target: Histone-lysine N-methyltransferase EZH2 (Homo sapiens) (UniProt Q15910); experiment: Inhibition of EZH2 in human HeLa cells assessed as effect on HPRT mRNA level after 6 hrs by RT-PCR analysis; outline: as §1
[8] = molecular target: Histone-lysine N-methyltransferase EZH2 (Homo sapiens) (UniProt Q15910); experiment: Inhibition of EZH2 in human MCF7 cells assessed as effect on PITX2 mRNA level after 6 hrs by RT-PCR analysis in presence of IFN-gamma
Outline: (§2)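 Cells pretreated for two 4-day cycles with 2 µM GSK343 or UNC1999, then left unstimulated or given human IFNγ for 6 h. RNA reverse-transcribed and measured by quantitative PCR, normalized to β-actin. Three biological replicates per treatment group.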

[9] = molecular target: Histone-lysine N-methyltransferase EZH2 (Homo sapiens) (UniProt Q15910); experiment: Inhibition of EZH2 in human HeLa cells assessed as effect on PITX2 mRNA level after 6 hrs by RT-PCR analysis; outline: as §1
[10] = molecular target: Histone-lysine N-methyltransferase EZH2 (Homo sapiens) (UniProt Q15910); experiment: Inhibition of EZH2 in human ASPC1 cells assessed as effect on IRF1 mRNA level after 6 hrs by RT-PCR analysis; outline: as §1
[11] = molecular target: Histone-lysine N-methyltransferase EZH2 (Homo sapiens) (UniProt Q15910); experiment: Inhibition of EZH2 in human HeLa cells assessed as effect on IRF1 mRNA level after 6 hrs by RT-PCR analysis in presence of IFN-gamma; outline: as §1
[12] = molecular target: Histone-lysine N-methyltransferase EZH2 (Homo sapiens) (UniProt Q15910); experiment: Inhibition of EZH2 in human MCF7 cells assessed as effect on PITX2 mRNA level after 6 hrs by RT-PCR analysis; outline: as §2
[13] = molecular target: Histone-lysine N-methyltransferase EZH2 (Homo sapiens) (UniProt Q15910); experiment: Inhibition of EZH2 in human ASPC1 cells assessed as effect on PITX2 mRNA level after 6 hrs by RT-PCR analysis; outline: as §1
[14] = molecular target: Histone-lysine N-methyltransferase EZH2 (Homo sapiens) (UniProt Q15910); experiment: Inhibition of EZH2 in human A549 cells assessed as effect on PITX2 mRNA level after 6 hrs by RT-PCR analysis; outline: as §1
[15] = molecular target: Histone-lysine N-methyltransferase EZH2 (Homo sapiens) (UniProt Q15910); experiment: Inhibition of EZH2 in human HeLa cells assessed as effect on HPRT mRNA level after 6 hrs by RT-PCR analysis in presence of IFN-gamma; outline: as §1
[16] = molecular target: Histone-lysine N-methyltransferase EZH2 (Homo sapiens) (UniProt Q15910); experiment: Inhibition of EZH2 in human HeLa cells assessed as effect on PITX2 mRNA level after 6 hrs by RT-PCR analysis in presence of IFN-gamma; outline: as §1
[17] = molecular target: Histone-lysine N-methyltransferase EZH2 (Homo sapiens) (UniProt Q15910); experiment: Inhibition of EZH2 in human HeLa cells assessed as decrease in H3K27me3 levels at 2 uM after 6 hrs by Western blot analysis
[18] = molecular target: Histone-lysine N-methyltransferase EZH2 (Homo sapiens) (UniProt Q15910); experiment: Inhibition of EZH2 in human ASPC1 cells assessed as effect on HPRT mRNA level after 6 hrs by RT-PCR analysis in presence of IFN-gamma; outline: as §1
[19] = molecular target: Histone-lysine N-methyltransferase EZH2 (Homo sapiens) (UniProt Q15910); experiment: Inhibition of EZH2 in human MCF7 cells assessed as effect on IRF1 mRNA level after 6 hrs by RT-PCR analysis; outline: as §1
[20] = molecular target: Histone-lysine N-methyltransferase EZH2 (Homo sapiens) (UniProt Q15910); experiment: Inhibition of EZH2 in human AsPC1 cells assessed as decrease in H3K27me3 levels at 2 uM after 6 hrs by Western blot analysis
[21] = molecular target: Histone-lysine N-methyltransferase EZH2 (Homo sapiens) (UniProt Q15910); experiment: Inhibition of EZH2 in human MCF7 cells assessed as effect on IRF1 mRNA level after 6 hrs by RT-PCR analysis in presence of IFN-gamma; outline: as §2
[22] = molecular target: Histone-lysine N-methyltransferase EZH2 (Homo sapiens) (UniProt Q15910); experiment: Inhibition of EZH2 in human A549 cells assessed as effect on PITX2 mRNA level after 6 hrs by RT-PCR analysis in presence of IFN-gamma; outline: as §1
[23] = molecular target: Histone-lysine N-methyltransferase EZH2 (Homo sapiens) (UniProt Q15910); experiment: Inhibition of EZH2 in human HeLa cells assessed as effect on IRF1 mRNA level after 6 hrs by RT-PCR analysis; outline: as §1
[24] = molecular target: Histone-lysine N-methyltransferase EZH2 (Homo sapiens) (UniProt Q15910); experiment: Inhibition of EZH2 in human A549 cells assessed as decrease in H3K27me3 levels at 2 uM after 6 hrs by Western blot analysis
[25] = molecular target: Histone-lysine N-methyltransferase EZH2 (Homo sapiens) (UniProt Q15910); experiment: Inhibition of EZH2 in human A549 cells assessed as effect on HPRT mRNA level after 6 hrs by RT-PCR analysis in presence of IFN-gamma; outline: as §1
[26] = molecular target: Histone-lysine N-methyltransferase EZH2 (Homo sapiens) (UniProt Q15910); experiment: Inhibition of EZH2 in human A549 cells assessed as effect on HPRT mRNA level after 6 hrs by RT-PCR analysis; outline: as §1
[27] = molecular target: Histone-lysine N-methyltransferase EZH2 (Homo sapiens) (UniProt Q15910); experiment: Inhibition of EZH2 in human ASPC1 cells assessed as effect on HPRT mRNA level after 6 hrs by RT-PCR analysis; outline: as §1
[28] = molecular target: Histone-lysine N-methyltransferase EZH2 (Homo sapiens) (UniProt Q15910); experiment: Inhibition of EZH2 in human ASPC1 cells assessed as effect on PITX2 mRNA level after 6 hrs by RT-PCR analysis in presence of IFN-gamma; outline: as §1

Chain of Histone-lysine N-methyltransferase EZH2 (Homo sapiens) (Q15910 whole entry, looked up): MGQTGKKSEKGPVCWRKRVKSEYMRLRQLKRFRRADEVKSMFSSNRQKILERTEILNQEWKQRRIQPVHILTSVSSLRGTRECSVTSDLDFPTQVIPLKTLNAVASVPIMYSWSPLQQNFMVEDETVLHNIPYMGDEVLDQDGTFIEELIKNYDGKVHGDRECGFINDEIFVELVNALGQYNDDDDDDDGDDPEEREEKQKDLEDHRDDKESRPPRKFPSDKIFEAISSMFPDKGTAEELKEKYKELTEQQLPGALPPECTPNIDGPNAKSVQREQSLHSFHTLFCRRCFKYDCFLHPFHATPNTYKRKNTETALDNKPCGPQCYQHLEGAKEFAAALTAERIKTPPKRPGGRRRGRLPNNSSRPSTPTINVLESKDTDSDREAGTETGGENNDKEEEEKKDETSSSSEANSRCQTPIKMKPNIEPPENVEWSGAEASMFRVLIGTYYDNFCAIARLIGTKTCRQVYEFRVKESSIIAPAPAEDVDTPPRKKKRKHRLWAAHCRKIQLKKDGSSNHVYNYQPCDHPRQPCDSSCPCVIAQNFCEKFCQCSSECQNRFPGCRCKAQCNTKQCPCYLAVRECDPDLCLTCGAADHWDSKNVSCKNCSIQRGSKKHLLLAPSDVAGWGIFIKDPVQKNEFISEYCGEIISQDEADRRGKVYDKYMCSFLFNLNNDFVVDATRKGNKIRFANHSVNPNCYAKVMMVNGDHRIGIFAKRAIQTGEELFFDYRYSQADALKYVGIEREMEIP

CCCc1cc(C)[nH]c(=O)c1CNC(=O)c1cc(-c2ccnc(N3CCN(C)CC3)c2)cc2c1cnn2C(C)C
inhibition [1]: inactive | inhibition [2]: inactive | inhibition [3]: inactive | inhibition [4]: inactive | inhibition [5]: inactive | inhibition [6]: Active | inhibition [7]: inactive | inhibition [8]: inactive | inhibition [9]: inactive | inhibition [10]: inactive | inhibition [11]: inactive | inhibition [12]: inactive | inhibition [13]: inactive | inhibition [14]: inactive | inhibition [15]: inactive | inhibition [16]: inactive | inhibition [17]: Active | inhibition [18]: inactive | inhibition [19]: inactive | inhibition [20]: Active | inhibition [21]: inactive | inhibition [22]: inactive | inhibition [23]: inactive | inhibition [24]: Active | inhibition [25]: inactive | inhibition [26]: inactive | inhibition [27]: inactive | inhibition [28]: inactive
